≈ marks a conversion by molar mass, not a printed value.
Tests used:
Vero = test: Cytotoxicity against african green monkey Vero cells; assay type: cell-based; settings: Chlorocebus sabaeus
[1] = system: Mycobacterium tuberculosis; test: Antimicrobial activity against Mycobacterium tuberculosis H37Rv by low oxygen recovery assay; assay type: functional
Procedure, shortened: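 MIC determined against M. tuberculosis H37Rv held in the non-replicating phenotype under low oxygen, with growth assessed after recovery.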

[2] = system: Mycobacterium tuberculosis; test: Antimicrobial activity against Mycobacterium tuberculosis H37Rv in presence of 10% FBS; assay type: functional
[3] = system: Mycobacterium tuberculosis; test: Ratio of MIC for Mycobacterium tuberculosis H37Rv in presence of 4% BSA to MIC for Mycobacterium tuberculosis H37Rv; assay type: functional
[4] = system: Mycobacterium tuberculosis; test: Antimicrobial activity against Mycobacterium tuberculosis H37Rv infected in african green monkey Vero cells; assay type: functional
[5] = system: Mycobacterium tuberculosis; test: Ratio of MIC for Mycobacterium tuberculosis H37Rv in presence of 10% FBS to MIC for Mycobacterium tuberculosis H37Rv; assay type: functional
[6] = system: Mycobacterium tuberculosis; test: Ratio of MIC for Mycobacterium tuberculosis H37Rv by low oxygen recovery assay to MIC for Mycobacterium tuberculosis H37Rv; assay type: functional
Candida albicans = test: Antimicrobial activity against Candida albicans; assay type: functional
[7] = system: Mycolicibacterium smegmatis; test: Antimicrobial activity against Mycobacterium smegmatis; assay type: functional
Staphylococcus aureus = test: Antimicrobial activity against Staphylococcus aureus; assay type: functional
Escherichia coli = test: Antimicrobial activity against Escherichia coli; assay type: functional
[8] = system: Mycobacterium tuberculosis; test: Antimicrobial activity against Mycobacterium tuberculosis H37Rv in presence of 4% BSA; assay type: functional

Compound | IC50 (Vero) [µM] | MIC [1] [µM] | MIC [2] [µM] | Ratio [3] | MIC [4] [µM] | Ratio [5] | Ratio [6] | MIC (Candida albicans) [µM] | MIC [7] [µM] | MIC (Staphylococcus aureus) [µM] | MIC (Escherichia coli) [µM] | MIC [8] [µM]
O=C1C=Cc2nocc2/C1=C1/Nc2ccccc2C1=O | > 32 | 5.3 (≈ 1.4 µg/mL) | 0.57 | 3.7 | 0.57 (≈ 0.151 µg/mL) | 1 | 10 | > 50 | > 50 | > 50 | > 50 | 2.1
O=C1/C(=C2\Nc3ccccc3C2=O)Nc2ccccc21 [INDIGO] | – | – | – | – | > 32 | – | – | – | – | – | – | –
O=C1Nc2ccccc2/C1=C1/Nc2ccccc2C1=O [INDIRUBIN] | – | – | – | – | > 32 | – | – | – | – | – | – | –
O=C1Nc2ccccc2/C1=C1\C(=O)Nc2ccccc21 [ISOINDIGO] | – | – | – | – | 27 (≈ 7.08 µg/mL) | – | – | – | – | – | – | –
NNC(=O)c1ccncc1 [ISONIAZID] | > 100 | > 100 | 0.24 | – | 0.22 (≈ 0.0302 µg/mL) | – | – | – | 18.9 (≈ 2.59 µg/mL) | – | – | 0.45
CO[C@H]1/C=C/O[C@@]2(C)Oc3c(C)c(O)c4c(O)c(c(/C=N/N5CCN(C)CC5)c(O)c4c3C2=O)NC(=O)/C(C)=C\C=C\[C@H](C)[C@H](O)[C@@H](C)[C@@H](O)[C@@H](C)[C@H](OC(C)=O)[C@@H]1C [RIFAMPIN] | > 182 | 0.49 (≈ 0.403 µg/mL) | 0.21 | – | 0.038 (≈ 0.0313 µg/mL) | – | – | – | 16.7 (≈ 13.7 µg/mL) | – | – | 0.089

From ChEMBL document CHEMBL3097991, “A novel indigoid anti-tuberculosis agent” (Bioorg Med Chem Lett, 2014)
